Test system: HEK-293T
Test: Multiplex assay against HEK293T;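 on Population Tubulin-Different-Phenotype (%): share of the cells with healthy nuclei that show this phenotype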
Assay type: toxicity, cell-based
Conditions: human
Outline: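 Cells stained live at seeding with Hoechst33342, BioTracker Green Microtubule Cytoskeleton Dye, MitoTracker Red and Annexin V Alexa Fluor 680 were imaged on a CQ1 microscope at 37°C and 5% CO2 after compound addition. Their classification by CellPathfinder machine-learning gating ran from Hoechst high-intensity objects versus normal cells, to healthy, pyknosed or fragmented nuclei among normal cells, to mitotic or apoptotic among pyknosed cells. Tubulin, mitochondrial-mass and membrane-permeability phenotypes are per cents of healthy-nucleus cells.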

[1] = 12 h, 1 µM, compound concentration 1 uM, replicate 1
[2] = 12 h, 1 µM, compound concentration 1 uM, replicate 2
[3] = 12 h, 10 µM, compound concentration 10 uM, replicate 1
[4] = 12 h, 10 µM, compound concentration 10 uM, replicate 2
[5] = 24 h, 1 µM, compound concentration 1 uM, replicate 1
[6] = 24 h, 1 µM, compound concentration 1 uM, replicate 2
[7] = 24 h, 10 µM, compound concentration 10 uM, replicate 1
[8] = 24 h, 10 µM, compound concentration 10 uM, replicate 2
[9] = 48 h, 1 µM, compound concentration 1 uM, replicate 1
[10] = 48 h, 1 µM, compound concentration 1 uM, replicate 2
[11] = 48 h, 10 µM, compound concentration 10 uM, replicate 1
[12] = 48 h, 10 µM, compound concentration 10 uM, replicate 2

Compound: CCc1nn(CCCN2CCN(c3cccc(Cl)c3)CC2)c(=O)n1CCOc1ccccc1.Cl [NEFAZODONE HYDROCHLORIDE]
- Population Apoptotic (%) [1]: 47%
- Population Fragmented Nuclei (%) [1]: 7%
- Population Healthy Nuclei (%) [1]: 45%
- Population Hoechst High Intensity Objects (%) [1]: 10%
- Population Membrane Permeable-Phenotype (%) [1]: 7%
- Population Mitochondria Different-Phenotype (%) [1]: 88%
- Population Mitotic Cells (%) [1]: 52%
- Population Normal (%) [1]: 89%
- Population Pyknosed Nuclei (%) [1]: 46%
- Population Tubulin-Different-Phenotype (%) [1]: 72%
- Population Apoptotic (%) [2]: 9%
- Population Fragmented Nuclei (%) [2]: 5%
- Population Healthy Nuclei (%) [2]: 34%
- Population Hoechst High Intensity Objects (%) [2]: 3%
- Population Membrane Permeable-Phenotype (%) [2]: 9%
- Population Mitochondria Different-Phenotype (%) [2]: 54%
- Population Mitotic Cells (%) [2]: 90%
- Population Normal (%) [2]: 96%
- Population Pyknosed Nuclei (%) [2]: 59%
- Population Tubulin-Different-Phenotype (%) [2]: 49%
- Population Apoptotic (%) [3]: 90%
- Population Fragmented Nuclei (%) [3]: 29%
- Population Hoechst High Intensity Objects (%) [3]: 21%
- Population Mitochondria Different-Phenotype (%) [3]: 81%
- Population Mitotic Cells (%) [3]: 9%
- Population Normal (%) [3]: 78%
- Population Pyknosed Nuclei (%) [3]: 53%
- Population Tubulin-Different-Phenotype (%) [3]: 81%
- Population Apoptotic (%) [4]: 83%
- Population Fragmented Nuclei (%) [4]: 3%
- Population Healthy Nuclei (%) [4]: 17%
- Population Hoechst High Intensity Objects (%) [4]: 13%
- Population Membrane Permeable-Phenotype (%) [4]: 0%
- Population Mitochondria Different-Phenotype (%) [4]: 100%
- Population Mitotic Cells (%) [4]: 16%
- Population Normal (%) [4]: 86%
- Population Pyknosed Nuclei (%) [4]: 78%
- Population Tubulin-Different-Phenotype (%) [4]: 100%
- Population Apoptotic (%) [5]: 50%
- Population Fragmented Nuclei (%) [5]: 8%
- Population Healthy Nuclei (%) [5]: 57%
- Population Hoechst High Intensity Objects (%) [5]: 6%
- Population Membrane Permeable-Phenotype (%) [5]: 3%
- Population Mitochondria Different-Phenotype (%) [5]: 89%
- Population Mitotic Cells (%) [5]: 50%
- Population Normal (%) [5]: 93%
- Population Pyknosed Nuclei (%) [5]: 34%
- Population Tubulin-Different-Phenotype (%) [5]: 67%
- Population Apoptotic (%) [6]: 23%
- Population Fragmented Nuclei (%) [6]: 4%
- Population Healthy Nuclei (%) [6]: 47%
- Population Hoechst High Intensity Objects (%) [6]: 4%
- Population Membrane Permeable-Phenotype (%) [6]: 8%
- Population Mitochondria Different-Phenotype (%) [6]: 52%
- Population Mitotic Cells (%) [6]: 76%
- Population Normal (%) [6]: 95%
- Population Pyknosed Nuclei (%) [6]: 47%
- Population Tubulin-Different-Phenotype (%) [6]: 64%
- Population Apoptotic (%) [7]: 90%
- Population Fragmented Nuclei (%) [7]: 25%
- Population Healthy Nuclei (%) [7]: 21%
- Population Hoechst High Intensity Objects (%) [7]: 24%
- Population Mitotic Cells (%) [7]: 9%
- Population Normal (%) [7]: 75%
- Population Pyknosed Nuclei (%) [7]: 52%
- Population Apoptotic (%) [8]: 97%
- Population Fragmented Nuclei (%) [8]: 6%
- Population Healthy Nuclei (%) [8]: 19%
- Population Hoechst High Intensity Objects (%) [8]: 10%
- Population Membrane Permeable-Phenotype (%) [8]: 0%
- Population Mitochondria Different-Phenotype (%) [8]: 100%
- Population Mitotic Cells (%) [8]: 2%
- Population Normal (%) [8]: 89%
- Population Pyknosed Nuclei (%) [8]: 73%
- Population Tubulin-Different-Phenotype (%) [8]: 100%
- Population Apoptotic (%) [9]: 31%
- Population Fragmented Nuclei (%) [9]: 7%
- Population Healthy Nuclei (%) [9]: 77%
- Population Hoechst High Intensity Objects (%) [9]: 5%
- Population Membrane Permeable-Phenotype (%) [9]: 2%
- Population Mitochondria Different-Phenotype (%) [9]: 49%
- Population Mitotic Cells (%) [9]: 68%
- Population Normal (%) [9]: 94%
- Population Pyknosed Nuclei (%) [9]: 14%
- Population Tubulin-Different-Phenotype (%) [9]: 44%
- Population Apoptotic (%) [10]: 17%
- Population Fragmented Nuclei (%) [10]: 4%
- Population Healthy Nuclei (%) [10]: 72%
- Population Hoechst High Intensity Objects (%) [10]: 1%
- Population Membrane Permeable-Phenotype (%) [10]: 6%
- Population Mitochondria Different-Phenotype (%) [10]: 27%
- Population Mitotic Cells (%) [10]: 82%
- Population Normal (%) [10]: 98%
- Population Pyknosed Nuclei (%) [10]: 22%
- Population Tubulin-Different-Phenotype (%) [10]: 49%
- Population Apoptotic (%) [11]: 90%
- Population Fragmented Nuclei (%) [11]: 21%
- Population Healthy Nuclei (%) [11]: 33%
- Population Hoechst High Intensity Objects (%) [11]: 15%
- Population Membrane Permeable-Phenotype (%) [11]: 1%
- Population Mitochondria Different-Phenotype (%) [11]: 98%
- Population Mitotic Cells (%) [11]: 9%
- Population Normal (%) [11]: 84%
- Population Pyknosed Nuclei (%) [11]: 44%
- Population Tubulin-Different-Phenotype (%) [11]: 94%
- Population Apoptotic (%) [12]: 95%
- Population Fragmented Nuclei (%) [12]: 6%
- Population Healthy Nuclei (%) [12]: 27%
- Population Hoechst High Intensity Objects (%) [12]: 12%
- Population Membrane Permeable-Phenotype (%) [12]: 0%
- Population Mitochondria Different-Phenotype (%) [12]: 100%
- Population Mitotic Cells (%) [12]: 4%
- Population Normal (%) [12]: 87%
- Population Pyknosed Nuclei (%) [12]: 65%
- Population Tubulin-Different-Phenotype (%) [12]: 100%
